In ChEMBL document CHEMBL1795297, “Design, synthesis and molecular docking studies of novel triazole as antifungal agent” (2011):
≈ marks a conversion by molar mass, not a printed value.

Columns and labels:
Type in all cases: functional
Candida albicans = experiment: Antifungal activity against Candida albicans ATCC Y0109 after 24 hrs by micro-broth dilution method; details: ATCC Y0109, 24 h
Procedure, shortened: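 ATCC quality-control strain, tested in every assay. NCCLS M27-A2 broth microdilution. Compounds were dissolved in DMSO, serially diluted in growth medium, inoculated and incubated at 35 °C, with growth read at 24 h. MIC80 is the first well with about 80% growth reduction relative to the drug-free control. Each test was run three times and the mean of replicates taken.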

Trichophyton rubrum = experiment: Antifungal activity against Trichophyton rubrum clinical isolate by micro-broth dilution method
Procedure, shortened: (§1)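 Clinical isolate. MIC by broth microdilution following the NCCLS M27-A2 reference method for yeasts. Compounds were dissolved in DMSO, serially diluted in growth medium, inoculated and incubated at 35 °C. MIC80 is the first well with about 80% less growth than the drug-free well. Each test was run three times and the mean of replicates reported.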

Candida tropicalis = experiment: Antifungal activity against Candida tropicalis clinical isolate by micro-broth dilution method; procedure, shortened: as §1
Aspergillus fumigatus = experiment: Antifungal activity against Aspergillus fumigatus clinical isolate by micro-broth dilution method; procedure, shortened: as §1
Nannizzia gypsea = experiment: Antifungal activity against Microsporum gypseum clinical isolate by micro-broth dilution method; procedure, shortened: as §1
[1] = Antifungal activity against Fonsecaea compacta clinical isolate by micro-broth dilution method; procedure, shortened: as §1
Cryptococcus neoformans = experiment: Antifungal activity against Cryptococcus neoformans ATCC BLS108 after 72 hrs by micro-broth dilution method; details: ATCC BLS108, 72 h
Procedure, shortened: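 Quality-control ATCC strain included in each assay. Microbroth dilution per NCCLS M27-A2. DMSO-dissolved compounds were serially diluted in growth medium, inoculated and held at 35 °C, with MIC read at 72 h. MIC80 is the first well showing about 80% growth reduction versus the drug-free well. Tests were done in triplicate and the mean reported.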

Candida parapsilosis = experiment: Antifungal activity against Candida parapsilosis clinical isolate by micro-broth dilution method; details: Lodderomyces parapsilosis; procedure, shortened: as §1

| SMILES | MIC80 (Candida albicans) | MIC80 (Trichophyton rubrum) | MIC80 (Candida tropicalis) | MIC80 (Aspergillus fumigatus) | MIC80 (Nannizzia gypsea) | MIC80 [1] | MIC80 (Cryptococcus neoformans) | MIC80 (Candida parapsilosis) |
| --- | --- | --- | --- | --- | --- | --- | --- | --- |
| CC(C)(C)C(=O)Nc1ccc(N2CCN(CC(O)(Cn3cncn3)c3ccc(F)cc3F)CC2)c(C(F)(F)F)c1 (stereo not drawn) | 0.25 µg/mL (≈ 0.441 µM) | 4 µg/mL (≈ 7.06 µM) | 1 µg/mL (≈ 1.76 µM) | > 64 µg/mL | 0.25 µg/mL (≈ 0.441 µM) | 4 µg/mL (≈ 7.06 µM) | 1 µg/mL (≈ 1.76 µM) | 1 µg/mL (≈ 1.76 µM) |
| O=C(/C=C/c1ccc(Br)cc1)Nc1ccc(N2CCN(CC(O)(Cn3cncn3)c3ccc(F)cc3F)CC2)c(C(F)(F)F)c1 (stereo not drawn) | 1 µg/mL (≈ 1.45 µM) |  |  | 1 µg/mL (≈ 1.45 µM) |  |  | 0.25 µg/mL (≈ 0.362 µM) |  |
| O=C(/C=C/c1ccc([N+](=O)[O-])cc1)Nc1ccc(N2CCN(CC(O)(Cn3cncn3)c3ccc(F)cc3F)CC2)c(C(F)(F)F)c1 (stereo not drawn) | 0.0156 µg/mL (≈ 0.0237 µM) |  |  | 4 µg/mL (≈ 6.08 µM) |  |  | 0.25 µg/mL (≈ 0.38 µM) |  |
| O=C(/C=C/c1cccc(Br)c1)Nc1ccc(N2CCN(CC(O)(Cn3cncn3)c3ccc(F)cc3F)CC2)c(C(F)(F)F)c1 (stereo not drawn) | 0.25 µg/mL (≈ 0.362 µM) |  |  | 1 µg/mL (≈ 1.45 µM) |  |  | 0.25 µg/mL (≈ 0.362 µM) |  |
| O=C(/C=C/c1cccc(F)c1)Nc1ccc(N2CCN(CC(O)(Cn3cncn3)c3ccc(F)cc3F)CC2)c(C(F)(F)F)c1 (stereo not drawn) | 0.25 µg/mL (≈ 0.396 µM) |  |  | 16 µg/mL (≈ 25.4 µM) |  |  | 0.25 µg/mL (≈ 0.396 µM) |  |
| O=C(/C=C/c1ccccc1Cl)Nc1ccc(N2CCN(CC(O)(Cn3cncn3)c3ccc(F)cc3F)CC2)c(C(F)(F)F)c1 (stereo not drawn) | 0.0625 µg/mL (≈ 0.0966 µM) |  |  | 4 µg/mL (≈ 6.18 µM) |  |  | 0.25 µg/mL (≈ 0.386 µM) |  |
| COc1cccc(OC)c1/C=C/C(=O)Nc1ccc(N2CCN(CC(O)(Cn3cncn3)c3ccc(F)cc3F)CC2)c(C(F)(F)F)c1 (stereo not drawn) | 0.25 µg/mL (≈ 0.372 µM) |  |  | > 64 µg/mL |  |  | 1 µg/mL (≈ 1.49 µM) |  |
| N#Cc1cccc(/C=C/C(=O)Nc2ccc(N3CCN(CC(O)(Cn4cncn4)c4ccc(F)cc4F)CC3)c(C(F)(F)F)c2)c1 (stereo not drawn) | 0.25 µg/mL (≈ 0.392 µM) |  |  | 4 µg/mL (≈ 6.27 µM) |  |  | 0.25 µg/mL (≈ 0.392 µM) |  |
| O=C(/C=C/c1cccc(Cl)c1)Nc1ccc(N2CCN(CC(O)(Cn3cncn3)c3ccc(F)cc3F)CC2)c(C(F)(F)F)c1 (stereo not drawn) | 0.25 µg/mL (≈ 0.386 µM) |  |  | 4 µg/mL (≈ 6.18 µM) |  |  | 0.25 µg/mL (≈ 0.386 µM) |  |
| O=C(Nc1ccc(N2CCN(CC(O)(Cn3cncn3)c3ccc(F)cc3F)CC2)c(C(F)(F)F)c1)c1ccco1 (stereo not drawn) | 0.0625 µg/mL (≈ 0.108 µM) |  |  | 1 µg/mL (≈ 1.73 µM) |  |  | 0.25 µg/mL (≈ 0.434 µM) |  |
| O=C(/C=C/c1ccccc1F)Nc1ccc(N2CCN(CC(O)(Cn3cncn3)c3ccc(F)cc3F)CC2)c(C(F)(F)F)c1 (stereo not drawn) | 0.0625 µg/mL (≈ 0.0991 µM) |  |  | 4 µg/mL (≈ 6.34 µM) |  |  | 0.25 µg/mL (≈ 0.396 µM) |  |
| O=C(Nc1ccc(N2CCN(CC(O)(Cn3cncn3)c3ccc(F)cc3F)CC2)c(C(F)(F)F)c1)c1ccncc1 (stereo not drawn) | 0.0625 µg/mL (≈ 0.106 µM) |  |  | 1 µg/mL (≈ 1.7 µM) |  |  | 0.25 µg/mL (≈ 0.425 µM) |  |
| O=C(/C=C/c1ccccc1[N+](=O)[O-])Nc1ccc(N2CCN(CC(O)(Cn3cncn3)c3ccc(F)cc3F)CC2)c(C(F)(F)F)c1 (stereo not drawn) | 0.25 µg/mL (≈ 0.38 µM) |  |  | > 64 µg/mL |  |  | 0.25 µg/mL (≈ 0.38 µM) |  |
| CCc1ccc(C(=O)Nc2ccc(N3CCN(CC(O)(Cn4cncn4)c4ccc(F)cc4F)CC3)c(C(F)(F)F)c2)cc1 (stereo not drawn) | 0.25 µg/mL (≈ 0.407 µM) |  |  | 4 µg/mL (≈ 6.51 µM) |  |  | 0.0625 µg/mL (≈ 0.102 µM) |  |
| O=C(Nc1ccc(N2CCN(CC(O)(Cn3cncn3)c3ccc(F)cc3F)CC2)c(C(F)(F)F)c1)c1cccc(C(F)(F)F)c1 (stereo not drawn) | 0.0625 µg/mL (≈ 0.0955 µM) |  |  | 16 µg/mL (≈ 24.4 µM) |  |  | 0.0625 µg/mL (≈ 0.0955 µM) |  |
| O=C(Nc1ccc(N2CCN(CC(O)(Cn3cncn3)c3ccc(F)cc3F)CC2)c(C(F)(F)F)c1)c1ccc(Cl)cc1Cl (stereo not drawn) | 0.25 µg/mL (≈ 0.381 µM) |  |  | 0.25 µg/mL (≈ 0.381 µM) |  |  | 0.25 µg/mL (≈ 0.381 µM) |  |
